# In ChEMBL document CHEMBL1152861, “Synthesis and serotonin receptor activity of the arylpiperazine alkyl/propoxy derivatives of new azatricycloundecanes” (Eur J Med Chem, 2009):
# Active and inactive are the calls of the source. The rule behind the calls is not given here.
# Columns and labels:
# Mus musculus [1] = assay: Neurotoxicity in Albino Swiss mouse administered intraperitoneally dose equivalent to 0.1 of LD50 after 30 mins measured for 1 min by chimney test; type: toxicity, organism-based; settings: in vivo, ip
# Summary of the method: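 Male Albino Swiss mice (20-24 g), i.p. suspension in 1% Tween 80 at 0.1 mL/10 g body weight, with vehicle controls and 8 mice per group. Tested 30 min post-dose by having mice climb backwards up a plastic tube (3 cm inner diameter, 25 cm long). Failing three tasks within 60 s scored as motor impairment, reported as % of animals failing.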
# [2] = biological target: 5-hydroxytryptamine receptor 2A (Homo sapiens, UniProt P28223); assay: Displacement of [3H]ketanserin from 5HT2A receptor
# Chain of 5-hydroxytryptamine receptor 2A (P28223 whole entry): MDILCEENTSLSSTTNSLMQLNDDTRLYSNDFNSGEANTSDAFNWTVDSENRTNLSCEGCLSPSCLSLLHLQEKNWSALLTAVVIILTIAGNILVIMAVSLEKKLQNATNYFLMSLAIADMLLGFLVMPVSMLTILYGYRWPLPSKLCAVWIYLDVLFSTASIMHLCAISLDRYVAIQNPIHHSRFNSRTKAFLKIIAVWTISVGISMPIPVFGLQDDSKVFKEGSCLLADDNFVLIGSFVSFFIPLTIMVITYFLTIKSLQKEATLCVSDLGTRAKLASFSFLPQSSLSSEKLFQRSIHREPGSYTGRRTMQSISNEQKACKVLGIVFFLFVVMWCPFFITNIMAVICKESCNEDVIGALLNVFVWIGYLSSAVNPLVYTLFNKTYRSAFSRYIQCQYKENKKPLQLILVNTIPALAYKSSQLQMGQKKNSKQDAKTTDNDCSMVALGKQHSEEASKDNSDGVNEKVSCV
# [3] = biological target: T1, 5-hydroxytryptamine receptor 1A (Rattus norvegicus, UniProt P19327); assay: Displacement of [3H]8-OH-DPAT from 5HT1A receptor in rat hippocampal membranes; type: cell membranes, Hippocampus, Membrane
# T1 sequence (P19327 whole entry): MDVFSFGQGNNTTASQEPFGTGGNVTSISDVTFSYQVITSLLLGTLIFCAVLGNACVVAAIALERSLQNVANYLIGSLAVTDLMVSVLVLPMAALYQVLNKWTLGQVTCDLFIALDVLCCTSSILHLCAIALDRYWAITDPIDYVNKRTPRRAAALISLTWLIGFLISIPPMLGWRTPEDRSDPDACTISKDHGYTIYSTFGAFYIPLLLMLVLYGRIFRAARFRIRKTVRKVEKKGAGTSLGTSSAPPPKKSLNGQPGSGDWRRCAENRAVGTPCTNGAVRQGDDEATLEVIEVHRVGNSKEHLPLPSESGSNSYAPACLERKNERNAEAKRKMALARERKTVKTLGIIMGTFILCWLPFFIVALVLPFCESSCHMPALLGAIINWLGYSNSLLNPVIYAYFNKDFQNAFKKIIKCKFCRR
# Mus musculus [4] = assay: Anxiolytic activity in Albino Swiss mouse assessed as number of punished crossing administered intraperitoneally dose equivalent to 0.1 of LD50 after 30 mins measured for 1 min by four-plate test; type: functional, organism-based
# Summary of the method: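 Male Albino Swiss mice (20-24 g), 8 per group, received ip compound in 1% Tween 80 (0.1 mL/10 g) at a dose equal to 0.1 of LD50; vehicle controls. Four-plate test 30 min later; punished crossings counted over 1 min.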
# Mus musculus [5] = assay: Antidepressive activity in Albino Swiss mouse assessed as total immobility time at 5 mg/kg, ip after 30 mins measured for 4 mins by forced swimming test; type: functional; settings: route intraperitoneal
# Summary of the method: (§1)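 Forced swimming test in male Albino Swiss mice (20-24 g), 8 per group. Compounds given ip as suspensions in 1% Tween 80, 0.1 mL/10 g, at doses of 0.1-0.00635 of LD50, 30 min before test; imipramine 15 mg/kg ip as reference; controls got vehicle. Mice swam 6 min in a glass cylinder with 15 cm of 25 °C water; total immobility time scored; mean ± SEM.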
# Mus musculus [6] = assay: Antidepressive activity in Albino Swiss mouse assessed as total immobility time at 10 mg/kg, ip after 30 mins measured for 4 mins by forced swimming test; type: functional; settings: route intraperitoneal; summary of the method: as §1
# [7] = Selectivity ratio of Ki for 5HT2A receptor to Ki for rat 5HT1A receptor
# Mus musculus [8] = assay: Effect on spontaneous locomotor activity in Albino Swiss mouse administered intraperitoneally dose equivalent to 0.1 of LD50 after 30 mins measured for 60 min by automatic photoresistor actometer
# Mus musculus [9] = assay: Antidepressive activity in Albino Swiss mouse assessed as total immobility time at 15 mg/kg, ip after 30 mins measured for 4 mins by forced swimming test; type: functional; settings: route intraperitoneal; summary of the method: as §1
# Mus musculus [10] = assay: Antidepressive activity in Albino Swiss mouse assessed as total immobility time at 1.25 mg/kg, ip after 30 mins measured for 4 mins by forced swimming test; type: functional; settings: route intraperitoneal; summary of the method: as §1
# Mus musculus [11] = assay: Antidepressive activity in Albino Swiss mouse assessed as total immobility time at 2.5 mg/kg, ip after 30 mins measured for 4 mins by forced swimming test; type: functional; settings: route intraperitoneal; summary of the method: as §1
# Mus musculus [12] = assay: Antidepressive activity in Albino Swiss mouse assessed as total immobility time at 20 mg/kg, ip after 30 mins measured for 4 mins by forced swimming test; type: functional; settings: route intraperitoneal; summary of the method: as §1
Structure (SMILES),Activity (Mus musculus [1]),Ki [2],Ki [3],Activity (Mus musculus [4]),Activity (Mus musculus [8]),also measured
COc1ccccc1N1CCN(CCCCN2C(=O)C3C4C(C)=CC(OC(C)=O)(CC4C)C3C2=O)CC1 (configuration not stated),Not Active,737 nM,10 nM,inactive,inactive,Time (Mus musculus [5]): 113.8 s; Time (Mus musculus [6]): 71.7 s; Ratio Ki [7]: 74
COc1ccccc1N1CCN(CCCON2C(=O)C3C4C(C)=CC(OC(C)=O)(CC4C)C3C2=O)CC1 (configuration not stated),Not Active,681 nM,27 nM,inactive,inactive,
COc1ccccc1N1CCN(CCCCN2C(=O)C3C4C(=O)CC(OC(C)=O)(CC4(C)C)C3C2=O)CC1 (configuration not stated),,770 nM,22 nM,,,
CC(=O)OC12C=C(C)C(C(C)C1)C1C(=O)N(OCCCN3CCN(c4ccccc4)CC3)C(=O)C12 (configuration not stated),Not Active,375 nM,115 nM,inactive,inactive,
CC1CC2(C)CC(=O)C1C1C(=O)N(OCCCN3CCN(c4ccccc4F)CC3)C(=O)C12 (configuration not stated),,910 nM,331 nM,,,
CC1CC2(C)CC(=O)C1C1C(=O)N(CCCCN3CCN(c4ccccn4)CC3)C(=O)C12 (configuration not stated),,577 nM,202 nM,,,
CN(C)CCCN1c2ccccc2CCc2ccccc21 [IMIPRAMINE],,,,,,Time (Mus musculus [9]): 69.5 s
COc1ccccc1N1CCN(CCCN2C(=O)C3C4C(C)=CC(OC(C)=O)(CC4C)C3C2=O)CC1 (configuration not stated),Not Active,1020 nM,35 nM,inactive,inactive,
CC1CC2(C)CC(=O)C1C1C(=O)N(CCCCN3CCN(c4ccc(F)cc4)CC3)C(=O)C12 (configuration not stated),Not Active,102 nM,521 nM,inactive,inactive,
COc1ccccc1N1CCN(CCCON2C(=O)C3C4C(=O)CC(C)(CC4C)C3C2=O)CC1 (configuration not stated),Not Active,637 nM,124 nM,inactive,inactive,Time (Mus musculus [5]): 63.5 s; Time (Mus musculus [6]): 31.2 s; Time (Mus musculus [10]): 123.7 s; Time (Mus musculus [11]): 83.5 s; Time (Mus musculus [12]): 29.4 s
CC(=O)OC12C=C(C)C(C(C)C1)C1C(=O)N(CCCCN3CCN(c4ccccn4)CC3)C(=O)C12 (configuration not stated),Not Active,965 nM,97 nM,inactive,inactive,
CC1CC2(C)CC(=O)C1C1C(=O)N(CCCCN3CCN(Cc4ccccc4)CC3)C(=O)C12 (configuration not stated),,2090 nM,2730 nM,,,
CC1CC2(C)CC(=O)C1C1C(=O)N(CCCCN3CCN(c4ncccn4)CC3)C(=O)C12 (configuration not stated),,3380 nM,1520 nM,,,
COc1ccccc1N1CCN(CCCON2C(=O)C3C4C=CC(OC)(CC4)C3C2=O)CC1 (configuration not stated),,1390 nM,31 nM,,,
CC(=O)OC12C=C(C)C(C(C)C1)C1C(=O)N(CCCCN3CCN(Cc4ccccc4)CC3)C(=O)C12 (configuration not stated),,9720 nM,1420 nM,,,
CC1CC2(C)CC(=O)C1C1C(=O)N(OCCCN3CCN(c4ccccc4)CC3)C(=O)C12 (configuration not stated),,300 nM,616 nM,,,
CC(=O)OC12C=C(C)C(C(C)C1)C1C(=O)N(CCCCN3CCN(c4ccc(F)cc4)CC3)C(=O)C12 (configuration not stated),,170 nM,286 nM,,,
CC(=O)OC12C=C(C)C(C(C)C1)C1C(=O)N(CCCCN3CCN(c4ccccc4)CC3)C(=O)C12 (configuration not stated),Not Active,286 nM,34 nM,inactive,inactive,
CC(=O)OC12C=C(C)C(C(C)C1)C1C(=O)N(CCCN3CCN(c4ccccc4)CC3)C(=O)C12 (configuration not stated),,575 nM,294 nM,,,
CC1CC2(C)CC(=O)C1C1C(=O)N(CCCN3CCN(c4ccccc4)CC3)C(=O)C12 (configuration not stated),,292 nM,344 nM,,,
CC(=O)OC12C=C(C)C(C(C)C1)C1C(=O)N(OCCCN3CCN(c4ccccn4)CC3)C(=O)C12 (configuration not stated),,1840 nM,200 nM,,,
CC(=O)OC12C=C(C)C(C(C)C1)C1C(=O)N(CCCCN3CCN(c4ncccn4)CC3)C(=O)C12 (configuration not stated),,6020 nM,800 nM,,,
COc1ccccc1N1CCN(CCCN2C(=O)C3C4C(=O)CC(C)(CC4C)C3C2=O)CC1 (configuration not stated),Not Active,429 nM,44 nM,inactive,inactive,
CC1CC2(C)CC(=O)C1C1C(=O)N(OCCCN3CCN(c4cccc(Cl)c4)CC3)C(=O)C12 (configuration not stated),Not Active,110 nM,92 nM,inactive,inactive,
CCOC12CCC(C(=O)C1)C1C(=O)N(CCCCN3CCN(c4ccccc4OC)CC3)C(=O)C12 (configuration not stated),,2790 nM,26 nM,,,
CC(=O)OC12C=C(C)C(C(C)C1)C1C(=O)N(OCCCN3CCN(c4cccc(Cl)c4)CC3)C(=O)C12 (configuration not stated),Not Active,376 nM,37 nM,inactive,inactive,
CC(=O)OC12C=C(C)C(C(C)C1)C1C(=O)N(OCCCN3CCN(c4ccccc4F)CC3)C(=O)C12 (configuration not stated),Not Active,1070 nM,80 nM,inactive,inactive,Time (Mus musculus [5]): 48.3 s; Time (Mus musculus [6]): 27.5 s; Time (Mus musculus [10]): 114.3 s; Time (Mus musculus [11]): 56.8 s; Time (Mus musculus [12]): 18.4 s
COc1ccccc1N1CCN(CCCCN2C(=O)C3C4C(=O)CC(C)(CC4C)C3C2=O)CC1 (configuration not stated),Not Active,522 nM,25 nM,inactive,inactive,
CC1CC2(C)CC(=O)C1C1C(=O)N(CCCCN3CCN(c4ccccc4)CC3)C(=O)C12 (configuration not stated),Not Active,181 nM,50 nM,inactive,inactive,
